Assay results taken from ChEMBL document CHEMBL2424556, “Hybrid benzofuran-bisindole derivatives: new prototypes with promising anti-hyperlipidemic activities” (2013).

How the values were obtained:
Format in all cases: functional
Rattus norvegicus [1] = experiment: Antihyperlipidemic activity in Charles-Foster rat assessed as reversal of triton-induced increase in plasma triglyceride level at 100 mg/kg, po after 18 hrs relative to control
Outline: (§1)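 Male adult Charles Foster rats (200-225 g), 6 per group; triton WR-1339 400 mg/kg i.p. plus oral test agent in 0.2% gum acacia suspension, given together, diet withdrawn. After 18 h, retro-orbital EDTA blood was centrifuged 2500 g, 4 °C, 10 min; plasma was diluted 1:3 in saline and TC, PL and TG were assayed enzymatically (mg/dl). Mean ± SD; Student's t-test.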

Rattus norvegicus [2] = experiment: Antihyperlipidemic activity in Charles-Foster rat assessed as post heparin lipolytic activity at 100 mg/kg, po after 18 hrs by spectrophotometric analysis relative to control
Outline: (§2)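 Male adult Charles Foster rats (200-225 g), 6 per group. Triton WR-1339 400 mg/kg i.p.; test agent 100 mg/kg p.o. as gum acacia (0.2% w/v) suspension in water, given simultaneously, diet withdrawn; vehicle to control and triton groups. At 18 h under thiopentone (50 mg/kg), retro-orbital blood collected into EDTA and plasma separated. Post-heparin lipolytic activity read spectrophotometrically as nmol free fatty acid/h/ml plasma; mean ± SD; Student's t-test.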

Rattus norvegicus [3] = experiment: Antihyperlipidemic activity in Charles-Foster rat assessed as post heparin lipolytic activity at 100 mg/kg, po after 18 hrs by spectrophotometric analysis relative to triton-treated control; outline: as §2
Rattus norvegicus [4] = experiment: Antihyperlipidemic activity in Charles-Foster rat assessed as reversal of triton-induced increase in plasma phospholipid level at 100 mg/kg, po after 18 hrs relative to control; outline: as §1
Rattus norvegicus [5] = experiment: Antihyperlipidemic activity in Charles-Foster rat assessed as reversal of triton-induced increase in plasma triglyceride level at 100 mg/kg, po after 18 hrs relative to triton-treated control; outline: as §1
Rattus norvegicus [6] = experiment: Antihyperlipidemic activity in Charles-Foster rat assessed as reversal of triton-induced increase in plasma total cholesterol level at 100 mg/kg, po after 18 hrs relative to triton-treated control; outline: as §1
Rattus norvegicus [7] = experiment: Antihyperlipidemic activity in Charles-Foster rat assessed as reversal of triton-induced increase in plasma total cholesterol level at 100 mg/kg, po after 18 hrs relative to control; outline: as §1
Rattus norvegicus [8] = experiment: Antihyperlipidemic activity in Charles-Foster rat assessed as reversal of triton-induced increase in plasma phospholipid level at 100 mg/kg, po after 18 hrs relative to triton-treated control; outline: as §1

Row | Structure (SMILES) | Activity (Rattus norvegicus [1]) [mg/dL] | Activity (Rattus norvegicus [2]) [nmol/h/mL] | Activity (Rattus norvegicus [3]) [%] | Activity (Rattus norvegicus [4]) [mg/dL] | Activity (Rattus norvegicus [5]) [%] | Activity (Rattus norvegicus [6]) [%] | Activity (Rattus norvegicus [7]) [mg/dL] | Activity (Rattus norvegicus [8]) [%]
1 | COc1ccc(C(=O)c2cc3cc(C(c4c[nH]c5ccccc45)c4c[nH]c5ccccc45)cc(C(C)C)c3o2)cc1 | 181.53 | 14.79 | 12 | 175.84 | -16 | -17 | 152.89 | -15
2 | CC(C)(C)c1cc(C(c2c[nH]c3ccccc23)c2c[nH]c3ccccc23)cc2cc(C(=O)c3ccc(Cl)cc3)oc12 | 194.49 | 14.37 | 9 | 187.91 | -10 | -10 | 165.78 | -9
3 | Cc1ccc(C(=O)c2cc3cc(C(c4c[nH]c5ccccc45)c4c[nH]c5ccccc45)cc(C)c3o2)cc1 | 196.66 | 14.26 | 8 | 190.32 | -9 | -8 | 169.47 | -8
4 | COc1ccc(C(=O)c2cc3cc(C(c4c[nH]c5ccc(OC)cc45)c4c[nH]c5ccc(OC)cc45)cc(Cl)c3o2)cc1 | 168.56 | 15.19 | 15 | 165.5 | -22 | -21 | 145.52 | -20
5 | CCc1cc(C(c2c[nH]c3ccccc23)c2c[nH]c3ccccc23)cc2cc(C(=O)c3ccc(OC)cc3)oc12 | 196.66 | 14.26 | 8 | 190.32 | -9 | -8 | 169.47 | -8
6 | COc1ccc(C(=O)c2cc3cc(C(c4c[nH]c5ccccc45)c4c[nH]c5ccccc45)cc(C)c3o2)cc1 | 194.49 | 13.71 | 4 | 184.12 | -10 | -12 | 162.1 | -11
7 | COc1ccc(C(=O)c2cc3cc(C(c4c[nH]c5ccc([N+](=O)[O-])cc45)c4c[nH]c5ccc([N+](=O)[O-])cc45)cc(C(C)C)c3o2)cc1 | 193.81 | 13.75 | 4 | 186.19 | -10 | -9 | 167.63 | -10
8 | CCc1cc(C(c2c[nH]c3ccc([N+](=O)[O-])cc23)c2c[nH]c3ccc([N+](=O)[O-])cc23)cc2cc(C(=O)c3ccc(OC)cc3)oc12 | 207.46 | 13.47 | 2 | 194.46 | -4 | -4 | 176.84 | -6
9 | CCc1cc(C(c2c[nH]c3ccccc23)c2c[nH]c3ccccc23)cc2cc(C(=O)c3ccc(Cl)cc3)oc12 | 170.72 | 15.05 | 14 | 163.43 | -21 | -20 | 147.36 | -21
10 | COc1ccc(C(=O)c2cc3cc(C(c4c[nH]c5ccccc45)c4c[nH]c5ccccc45)cc(C(C)(C)C)c3o2)cc1 | 198.82 | 13.73 | 4 | 190.32 | -8 | -7 | 171.31 | -8
